Results on three molecules are retold here after PMC5131535 (ACS chemical neuroscience, 2016).

“And” between values parts separate entries of the source, which are not always exact repeats. Equal values may be shown once. Read-outs that look alike come from different tables or passages of the source.

For one series, the target named is T1, Kir7.1-M125R (Homo sapiens, UniProt O60928, M125R).
T1 sequence (O60928 1-360 M125R): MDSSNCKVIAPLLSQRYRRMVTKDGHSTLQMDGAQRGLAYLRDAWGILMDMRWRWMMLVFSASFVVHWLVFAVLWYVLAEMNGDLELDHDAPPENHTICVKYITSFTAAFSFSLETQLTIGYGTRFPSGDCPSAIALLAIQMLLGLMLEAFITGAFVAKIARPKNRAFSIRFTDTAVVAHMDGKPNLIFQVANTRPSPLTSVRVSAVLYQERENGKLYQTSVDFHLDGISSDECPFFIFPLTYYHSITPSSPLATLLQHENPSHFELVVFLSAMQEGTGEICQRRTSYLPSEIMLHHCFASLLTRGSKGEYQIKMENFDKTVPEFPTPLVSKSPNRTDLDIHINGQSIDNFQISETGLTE
The series is described as follows: Tl+ flux assay in T-REx-HEK293 cells expressing Kir7.1-M125R. Type of series: cell-based. In outline: (§1)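 Tetracycline-inducible stable T-REx-HEK-293 lines, induced overnight with 1 µg/ml tetracycline in DMEM/10% dialyzed FBS. Cells loaded 1 hr with 1.2 µM Thallos-AM in HBSS/20 mM HEPES pH 7.3 with 0.01% Pluronic F-127. Baseline fluorescence (ex 470, em 540 nm) read at 1 Hz before adding stimulus buffer with 1.8 mM Tl₂SO₄. Traces normalized to first point and vehicle-subtracted; slope taken 5–20 s post-Tl⁺; IC50 by nonlinear regression of CRCs.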

For series [1], the target named is T2, Kir7.1 (Homo sapiens, UniProt O60928, M125R).
T2 sequence (O60928 1-360 M125R): T1 sequence (O60928 1-360 M125R)
The series is described as follows: Whole-cell patch clamp electrophysiology, Kir7.1. Type of series: cell-based. To be noted: Kir7.1 IC50 (Patch clamp), -120 mV. Summed up:
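Human Kir7.1 (WT or mutant) was transiently co-transfected with EGFP into HEK-293T cells, which were replated next day on poly-L-lysine coverslips. Whole-cell clamp used bath 5 mM KCl, pH 7.4, and pipette 135 mM KCl, pH 7.3. Cells were held at −75 mV, stepped 500 ms to −120 mV, then ramped to 120 mV, every 5 s. Increasing test-compound doses were superfused, then BaCl₂ block; current read at −120 mV; variable-slope Hill fit, mean of n = 5.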

The subject of the next series is Kir1.1. The series can be described thus: Tl+ flux selectivity assay, Kir1.1. Type of series: cell-based. The settings on record: Thallium flux, Kir7.1 over Kir1.1. In outline:
as §1

Series [2] has as its target T3, Kir2.1 (Homo sapiens, UniProt P63252).
T3 sequence (P63252 1-427): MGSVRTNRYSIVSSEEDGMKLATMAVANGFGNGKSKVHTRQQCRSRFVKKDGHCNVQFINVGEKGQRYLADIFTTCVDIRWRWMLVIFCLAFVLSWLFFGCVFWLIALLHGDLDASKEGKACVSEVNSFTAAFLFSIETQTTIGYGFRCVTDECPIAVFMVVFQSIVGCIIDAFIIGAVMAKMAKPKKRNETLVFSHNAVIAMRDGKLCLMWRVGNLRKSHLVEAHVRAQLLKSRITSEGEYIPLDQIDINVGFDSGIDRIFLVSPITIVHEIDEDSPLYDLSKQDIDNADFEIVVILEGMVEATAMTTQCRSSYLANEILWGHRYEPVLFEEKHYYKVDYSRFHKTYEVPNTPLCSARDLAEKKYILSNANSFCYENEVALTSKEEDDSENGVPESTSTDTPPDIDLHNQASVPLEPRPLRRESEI
The series is described as follows: Tl+ flux selectivity assay, Kir2.1. Type of series: cell-based. The settings on record: Thallium flux, Kir7.1 over Kir2.1. In outline: as §1

Another series concerns the target T4, Kir2.2 (Homo sapiens, UniProt Q14500).
T4 sequence (Q14500 1-433): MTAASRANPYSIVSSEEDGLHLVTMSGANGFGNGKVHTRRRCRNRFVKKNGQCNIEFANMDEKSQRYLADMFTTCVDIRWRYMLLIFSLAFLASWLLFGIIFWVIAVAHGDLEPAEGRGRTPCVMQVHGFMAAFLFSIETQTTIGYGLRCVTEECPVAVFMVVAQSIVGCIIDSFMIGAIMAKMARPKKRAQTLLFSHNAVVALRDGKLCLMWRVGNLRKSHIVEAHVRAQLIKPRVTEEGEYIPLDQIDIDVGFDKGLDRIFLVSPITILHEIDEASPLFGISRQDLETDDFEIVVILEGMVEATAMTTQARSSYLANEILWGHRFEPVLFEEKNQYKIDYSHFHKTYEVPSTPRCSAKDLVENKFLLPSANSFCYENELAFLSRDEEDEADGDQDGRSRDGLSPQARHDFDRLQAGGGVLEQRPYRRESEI
The series can be described thus: Tl+ flux selectivity assay, Kir2.2. To be noted: Thallium flux, Kir7.1 over Kir2.2. Type of series: cell-based.

A further series has as its target T5, Kir2.3 (Homo sapiens, UniProt P48050).
T5 sequence (P48050 1-445): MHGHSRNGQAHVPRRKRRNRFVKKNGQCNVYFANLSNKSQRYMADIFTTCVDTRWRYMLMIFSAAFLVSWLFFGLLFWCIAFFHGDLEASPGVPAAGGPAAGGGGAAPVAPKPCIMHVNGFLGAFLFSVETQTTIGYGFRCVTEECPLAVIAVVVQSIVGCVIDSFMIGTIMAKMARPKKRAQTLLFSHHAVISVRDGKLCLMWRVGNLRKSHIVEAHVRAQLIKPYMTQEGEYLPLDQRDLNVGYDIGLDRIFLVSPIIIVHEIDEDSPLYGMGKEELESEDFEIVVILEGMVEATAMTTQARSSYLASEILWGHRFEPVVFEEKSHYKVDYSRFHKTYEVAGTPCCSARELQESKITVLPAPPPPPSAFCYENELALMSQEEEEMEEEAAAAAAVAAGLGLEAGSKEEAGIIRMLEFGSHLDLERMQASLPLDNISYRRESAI
The series can be described thus: Tl+ flux selectivity assay, Kir2.3. The class given is cell-based. The settings on record: Thallium flux, Kir7.1 over Kir2.3.

A further series deals with T6, Kir4.1 (Homo sapiens, UniProt P78508).
T6 sequence (P78508 1-379): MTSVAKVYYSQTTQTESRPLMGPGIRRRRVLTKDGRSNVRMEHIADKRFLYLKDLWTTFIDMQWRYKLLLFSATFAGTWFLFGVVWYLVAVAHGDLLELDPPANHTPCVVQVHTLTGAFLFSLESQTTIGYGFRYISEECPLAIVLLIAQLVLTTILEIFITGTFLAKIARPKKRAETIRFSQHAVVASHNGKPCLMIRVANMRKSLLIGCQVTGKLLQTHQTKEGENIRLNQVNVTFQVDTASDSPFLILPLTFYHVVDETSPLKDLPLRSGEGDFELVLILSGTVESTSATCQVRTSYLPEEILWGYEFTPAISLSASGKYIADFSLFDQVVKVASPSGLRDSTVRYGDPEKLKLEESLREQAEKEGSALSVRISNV
The series is described as follows: Tl+ flux selectivity assay, Kir4.1. Type of series: cell-based. The settings on record: Thallium flux, Kir7.1 over Kir4.1. Summed up: as §1

Another series deals with Kir6.2/SUR1 (Homo sapiens, UniProt Q14654). The series can be described thus: Tl+ flux selectivity assay, Kir6.2/SUR1. Type of series: cell-based. To be noted: Thallium flux, Kir7.1 over Kir6.2/SUR1. Summed up: as §1
Chain of Kir6.2/SUR1 (Q14654 whole entry): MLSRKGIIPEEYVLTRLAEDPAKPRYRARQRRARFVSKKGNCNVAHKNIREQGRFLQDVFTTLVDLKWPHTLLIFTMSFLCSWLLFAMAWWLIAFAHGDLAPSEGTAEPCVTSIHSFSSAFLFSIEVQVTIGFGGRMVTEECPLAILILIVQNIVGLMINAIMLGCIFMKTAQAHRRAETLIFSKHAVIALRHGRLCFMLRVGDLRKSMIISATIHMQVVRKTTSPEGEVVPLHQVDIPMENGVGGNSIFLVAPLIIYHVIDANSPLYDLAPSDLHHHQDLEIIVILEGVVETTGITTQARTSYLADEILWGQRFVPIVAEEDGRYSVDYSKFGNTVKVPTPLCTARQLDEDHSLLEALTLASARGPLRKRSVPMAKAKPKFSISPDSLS
Chain of Kir6.2/SUR1 (Q09428 whole entry partner): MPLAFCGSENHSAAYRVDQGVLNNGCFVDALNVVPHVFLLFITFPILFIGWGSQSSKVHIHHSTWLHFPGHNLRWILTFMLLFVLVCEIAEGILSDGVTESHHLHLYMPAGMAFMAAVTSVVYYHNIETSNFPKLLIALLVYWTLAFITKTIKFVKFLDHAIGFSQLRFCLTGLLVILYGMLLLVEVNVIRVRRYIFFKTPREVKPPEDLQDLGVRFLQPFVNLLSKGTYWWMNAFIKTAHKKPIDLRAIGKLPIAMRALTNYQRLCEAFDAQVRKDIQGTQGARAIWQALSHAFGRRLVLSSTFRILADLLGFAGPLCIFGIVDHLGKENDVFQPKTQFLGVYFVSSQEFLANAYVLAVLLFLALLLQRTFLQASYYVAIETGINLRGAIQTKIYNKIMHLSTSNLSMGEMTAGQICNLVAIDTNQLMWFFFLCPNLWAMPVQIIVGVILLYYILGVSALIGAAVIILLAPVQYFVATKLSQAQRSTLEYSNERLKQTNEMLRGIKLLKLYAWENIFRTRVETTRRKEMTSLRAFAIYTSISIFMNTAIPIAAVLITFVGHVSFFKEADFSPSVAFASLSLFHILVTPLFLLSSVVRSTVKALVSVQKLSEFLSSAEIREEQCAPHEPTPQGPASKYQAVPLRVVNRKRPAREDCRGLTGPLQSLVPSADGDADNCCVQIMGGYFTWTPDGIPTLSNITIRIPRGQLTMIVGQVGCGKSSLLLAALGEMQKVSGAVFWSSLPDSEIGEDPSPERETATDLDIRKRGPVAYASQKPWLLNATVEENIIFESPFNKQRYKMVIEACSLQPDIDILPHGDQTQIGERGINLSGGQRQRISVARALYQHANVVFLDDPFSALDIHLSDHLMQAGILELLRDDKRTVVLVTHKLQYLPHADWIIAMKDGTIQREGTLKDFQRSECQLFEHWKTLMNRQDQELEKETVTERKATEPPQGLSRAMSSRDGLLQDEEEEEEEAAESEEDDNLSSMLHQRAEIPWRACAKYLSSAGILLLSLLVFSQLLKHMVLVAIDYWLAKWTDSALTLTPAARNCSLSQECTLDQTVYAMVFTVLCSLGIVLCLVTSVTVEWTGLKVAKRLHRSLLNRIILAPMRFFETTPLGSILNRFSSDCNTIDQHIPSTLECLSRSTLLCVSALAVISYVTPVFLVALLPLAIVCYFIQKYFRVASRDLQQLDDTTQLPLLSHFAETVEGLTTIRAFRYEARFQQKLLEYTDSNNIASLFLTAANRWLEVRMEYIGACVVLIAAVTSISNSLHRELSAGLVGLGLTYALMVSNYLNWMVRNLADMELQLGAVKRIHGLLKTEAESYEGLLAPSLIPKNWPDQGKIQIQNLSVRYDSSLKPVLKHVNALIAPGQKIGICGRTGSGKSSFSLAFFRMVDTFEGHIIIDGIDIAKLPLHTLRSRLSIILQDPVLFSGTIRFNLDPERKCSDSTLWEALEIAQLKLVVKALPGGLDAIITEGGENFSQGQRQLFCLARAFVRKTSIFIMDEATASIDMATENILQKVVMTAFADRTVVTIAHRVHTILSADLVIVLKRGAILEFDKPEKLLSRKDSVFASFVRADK
A short description of series [3]: Protein binding in plasma. The settings on record: rat.
The nature of series [4]: Protein binding in plasma. To be noted: mouse.
Series [5] is described as follows: Protein binding in plasma. The settings on record: human.
Series [6] relates to Kir7.1. To be noted: read-out: Kir7.1 IC50 EP, cited from earlier work.
In series [7] the test system is ROMK. The settings on record: read-out: ROMK IC50 EP, cited from earlier work.
Series [8] has as its target T3, Kir2.1. The settings on record: read-out: Kir2.1 IC50; at pH 8.0; ref [24]; cited from earlier work.
Series [9] relates to ROMK. The settings on record: read-out: ROMK IC50 Tl+; ref [16]; cited from earlier work.

As a reminder, the IC50 is the concentration at which inhibition is half-maximal. In general, fraction unbound refers to the share of the substance not bound to proteins or other matrix. Read a low fraction unbound as little free substance.

With `CC(C)(C)OC(=O)NC1CCN(Cc2cc(Cl)c3cccnc3c2O)CC1` [Compound 11, tert-Butyl (1-((5-chloro-8-hydroxyquinolin-7-yl)methyl)piperidin-4-yl)carbamate], the IC50 against Kir7.1-M125R came out at 1700 nM; at Kir7.1 [1], 470 nM. Further, in the series with Kir1.1, the “Kir Channel Selectivity (Fold) 1.1” value is recorded as greater than 18 Fold. On Kir2.1 [2], the “Kir Channel Selectivity (Fold) 2.1” value is on record as greater than 18 Fold. The “Kir Channel Selectivity (Fold) 2.2” value on Kir2.2 is listed as greater than 18 Fold. Further, the “Kir Channel Selectivity (Fold) 2.3” value at Kir2.3 was greater than 18 Fold. Further, the “Kir Channel Selectivity (Fold) 4.1” value at Kir4.1 is greater than 18 Fold. Besides, the “Kir Channel Selectivity (Fold) 6.2” value on Kir6.2/SUR1 stood at 1 Fold. Moreover, the fraction unbound in series [3] was 0.036; in [4], 0.056; in series [5], 0.011.

Turning to `COc1ccc(CNCc2cccc3ccccc23)cc1` [ML133], the 50% inhibitory concentration (IC50) was 33000 nM with Kir7.1 [6] (ref [24]), greater than 300000 nM in the series with ROMK [7] (ref [24]) and 300 nM on Kir2.1 [8].

In the case of `O=[N+]([O-])c1ccc(CN2CCOCCOCCN(Cc3ccc([N+](=O)[O-])cc3)CCOCC2)cc1` [VU590], the IC50 in the series on Kir7.1 [6] (ref [16]) was ~8000 nM and 8000 nM; in the series on ROMK [9], 300 nM; in the series on ROMK [7] (ref [16]), 240 nM.
